Values after ≈ are worked out from the molar mass of the structure shown.
Key:
Candida albicans [1] = assay: Anticandidal activity against Candida albicans 15T after 24 hrs by spectrophotometry; type: functional
Pichia kudriavzevii [2] = assay: Anticandidal activity against Candida krusei 193T after 24 hrs by spectrophotometry; type: functional
Pichia kudriavzevii [3] = assay: Anticandidal activity against Candida krusei ATCC 14243 after 24 hrs by spectrophotometry; type: functional; settings: ATCC 14243, 24 h
Candida albicans [4] = assay: Anticandidal activity against Candida albicans 4T after 24 hrs by spectrophotometry; type: functional
Candida albicans [5] = assay: Anticandidal activity against Candida albicans ATCC 60193 after 24 hrs by spectrophotometry; type: functional; settings: ATCC 60193, 24 h
Candida parapsilosis [6] = assay: Anticandidal activity against Candida parapsilosis 81E after 24 hrs by spectrophotometry; type: functional; settings: Lodderomyces parapsilosis
Candida tropicalis = assay: Anticandidal activity against Candida tropicalis 86E after 24 hrs by spectrophotometry; type: functional
Candida albicans [7] = assay: Anticandidal activity against Candida albicans 53T after 24 hrs by spectrophotometry; type: functional
Nakaseomyces glabratus = assay: Anticandidal activity against Candida glabrata 70E after 24 hrs by spectrophotometry; type: functional
Candida parapsilosis [8] = assay: Anticandidal activity against Candida parapsilosis 64E after 24 hrs by spectrophotometry; type: functional; settings: Lodderomyces parapsilosis
Candida parapsilosis [9] = assay: Anticandidal activity against Candida parapsilosis ATCC 34136 after 24 hrs by spectrophotometry; type: functional; settings: Lodderomyces parapsilosis, ATCC 34136, 24 h
Aspergillus versicolor [10] = assay: Antifungal activity against Aspergillus versicolor isolated from patient skin after 48 hrs by broth microdilution method; type: functional
Aspergillus niger [11] = assay: Antifungal activity against Aspergillus niger isolated from patient nasal swab after 48 hrs by broth microdilution method; type: functional
Aspergillus fumigatus [12] = assay: Antifungal activity against Aspergillus fumigatus isolated from patient sputum after 48 hrs by broth microdilution method; type: functional
Aspergillus flavus = assay: Antifungal activity against Aspergillus flavus isolated from patient sputum after 48 hrs by broth microdilution method; type: functional
Aspergillus fumigatus [13] = assay: Antifungal activity against Aspergillus fumigatus isolated from patient bronchoalveolar lavage fluid after 48 hrs by broth microdilution method; type: functional; settings: Lung
Aspergillus terreus = assay: Antifungal activity against Aspergillus terreus isolated from patient bronchoalveolar lavage fluid after 48 hrs by broth microdilution method; type: functional; settings: Lung
Aspergillus versicolor [14] = assay: Antifungal activity against Aspergillus versicolor isolated from patient sputum after 48 hrs by broth microdilution method; type: functional
Aspergillus niger [15] = assay: Antifungal activity against Aspergillus niger isolated from patient sputum after 48 hrs by broth microdilution method; type: functional
[16] = Cytotoxicity against human lymphocytes at 50 uM; type: cell-based; settings: lymphocyte
Method in brief: (§1)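 Human lymphocytes exposed to compound at concentrations between 0 and 50 μM, at both 25 and 37 °C; read-out is percent cell viability.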

[17] = Cytotoxicity against human lymphocytes at 40 uM; type: cell-based; settings: lymphocyte; method in brief: as §1
[18] = Cytotoxicity against human lymphocytes assessed as cell viability up to 30 uM; type: cell-based, Lymphocyte; settings: read-out: Activity; method in brief: as §1
[19] = Therapeutic index, ratio of drug level reducing 50% viability of human lymphocytes at 37 degC to MIC50 for Candida sp.
Method in brief: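 Index is the lymphocyte concentration giving 50% viability at 37 °C divided by MIC50 for each Candida species; lymphocytes were exposed to 0–50 μM.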

[20] = Therapeutic index, ratio of drug level reducing 50% viability of human lymphocytes at 25 degC to MIC50 for Candida sp.

Structure (SMILES) | MIC (Candida albicans [1]) | MIC (Pichia kudriavzevii [2]) | MIC (Pichia kudriavzevii [3]) | MIC (Candida albicans [4]) | MIC (Candida albicans [5]) | MIC (Candida parapsilosis [6]) | MIC (Candida tropicalis) | MIC (Candida albicans [7]) | MIC (Nakaseomyces glabratus) | MIC (Candida parapsilosis [8]) | MIC (Candida parapsilosis [9]) | also measured
N=C(N)NCCCCCCCCNCCCCCCCCNC(=N)N [IMINOCTADIENE] | 80 µM (≈ 28.4 µg/mL) | 20 µM (≈ 7.11 µg/mL) | 20 µM (≈ 7.11 µg/mL) | 80 µM (≈ 28.4 µg/mL) | 80 µM (≈ 28.4 µg/mL) | 20 µM (≈ 7.11 µg/mL) | 1.25 µM (≈ 0.444 µg/mL) | 40 µM (≈ 14.2 µg/mL) | 40 µM (≈ 14.2 µg/mL) | 40 µM (≈ 14.2 µg/mL) | > 80 µM | 
N=C(N)NCCCCCCCCNCCCCCCCCNC(=N)NCC1CC1 | 20 µM (≈ 8.19 µg/mL) | 10 µM (≈ 4.1 µg/mL) | 5 µM (≈ 2.05 µg/mL) | 10 µM (≈ 4.1 µg/mL) | 20 µM (≈ 8.19 µg/mL) | 20 µM (≈ 8.19 µg/mL) | 5 µM (≈ 2.05 µg/mL) | 10 µM (≈ 4.1 µg/mL) | 20 µM (≈ 8.19 µg/mL) | 5 µM (≈ 2.05 µg/mL) | 80 µM (≈ 32.8 µg/mL) | 
N=C(N)NCCCCCCCCN(CCCCCCCCNC(=N)N)C(=N)N | 10 µM (≈ 3.98 µg/mL) | 40 µM (≈ 15.9 µg/mL) | 10 µM (≈ 3.98 µg/mL) | 5 µM (≈ 1.99 µg/mL) | 5 µM (≈ 1.99 µg/mL) | > 80 µM | 1.25 µM (≈ 0.497 µg/mL) | 20 µM (≈ 7.95 µg/mL) | > 80 µM | > 80 µM | > 80 µM | 
N=C(NCCCCCCCCN1CCCCCCCCNC(=N)NC1=O)NCc1ccccc1 | 5 µM (≈ 2.36 µg/mL) | 10 µM (≈ 4.72 µg/mL) | 20 µM (≈ 9.43 µg/mL) | 2.5 µM (≈ 1.18 µg/mL) | 2.5 µM (≈ 1.18 µg/mL) | 20 µM (≈ 9.43 µg/mL) | 2.5 µM (≈ 1.18 µg/mL) | 2.5 µM (≈ 1.18 µg/mL) | 40 µM (≈ 18.9 µg/mL) | 20 µM (≈ 9.43 µg/mL) | 80 µM (≈ 37.7 µg/mL) | 
CCC(C)n1ncn(-c2ccc(N3CCN(c4ccc(OCC5COC(Cn6cncn6)(c6ccc(Cl)cc6Cl)O5)cc4)CC3)cc2)c1=O (stereo not given) [ITRACONAZOLE] |  |  |  |  |  |  |  |  |  |  |  | MIC (Aspergillus versicolor [10]): 0.35 µM (≈ 0.247 µg/mL); MIC (Aspergillus niger [11]): 0.35 µM (≈ 0.247 µg/mL); MIC (Aspergillus fumigatus [12]): 0.35 µM (≈ 0.247 µg/mL); MIC (Aspergillus flavus): 0.04 µM (≈ 0.0282 µg/mL); MIC (Aspergillus fumigatus [13]): 0.04 µM (≈ 0.0282 µg/mL); MIC (Aspergillus terreus): 0.35 µM (≈ 0.247 µg/mL); MIC (Aspergillus versicolor [14]): 0.02 µM (≈ 0.0141 µg/mL); MIC (Aspergillus niger [15]): 0.35 µM (≈ 0.247 µg/mL)
CC(C)=CCNC(=N)NCCCCCCCCN1CCCCCCCCNC(=N)NC1=O | 20 µM (≈ 8.99 µg/mL) | 20 µM (≈ 8.99 µg/mL) | 10 µM (≈ 4.5 µg/mL) | 20 µM (≈ 8.99 µg/mL) | 40 µM (≈ 18 µg/mL) | 40 µM (≈ 18 µg/mL) | 20 µM (≈ 8.99 µg/mL) | 20 µM (≈ 8.99 µg/mL) | 80 µM (≈ 36 µg/mL) | > 80 µM | > 80 µM | 
OC(Cn1cncn1)(Cn1cncn1)c1ccc(F)cc1F [FLUCONAZOLE] | 209 µM (≈ 64 µg/mL) | 418 µM (≈ 128 µg/mL) | 209 µM (≈ 64 µg/mL) | 209 µM (≈ 64 µg/mL) | 0.8 µM (≈ 0.245 µg/mL) | 13 µM (≈ 3.98 µg/mL) | 52 µM (≈ 15.9 µg/mL) | 418 µM (≈ 128 µg/mL) | 209 µM (≈ 64 µg/mL) | 32 µM (≈ 9.8 µg/mL) | 6.5 µM (≈ 1.99 µg/mL) | 
CC(C)=CCNC(=N)NCCCCCCCCNCCCCCCCCNC(=N)NCC=C(C)C | > 80 µM | 80 µM (≈ 39.3 µg/mL) | 40 µM (≈ 19.7 µg/mL) | 80 µM (≈ 39.3 µg/mL) | > 80 µM | > 80 µM | > 80 µM | 80 µM (≈ 39.3 µg/mL) | > 80 µM | > 80 µM | > 80 µM | 
C#CCNC(=N)NCCCCCCCCN1CCCCCCCCNC(=N)NC1=O | 2.5 µM (≈ 1.05 µg/mL) | 40 µM (≈ 16.8 µg/mL) | 80 µM (≈ 33.6 µg/mL) | 80 µM (≈ 33.6 µg/mL) | 2.5 µM (≈ 1.05 µg/mL) | 80 µM (≈ 33.6 µg/mL) | 5 µM (≈ 2.1 µg/mL) | 5 µM (≈ 2.1 µg/mL) | 80 µM (≈ 33.6 µg/mL) | 40 µM (≈ 16.8 µg/mL) | 40 µM (≈ 16.8 µg/mL) | 
CC(C)=CCNC(=N)NCCCCCCCCNCCCCCCCCNC(=N)N | 40 µM (≈ 16.9 µg/mL) | 20 µM (≈ 8.47 µg/mL) | 40 µM (≈ 16.9 µg/mL) | 80 µM (≈ 33.9 µg/mL) | 80 µM (≈ 33.9 µg/mL) | 40 µM (≈ 16.9 µg/mL) | 20 µM (≈ 8.47 µg/mL) | 80 µM (≈ 33.9 µg/mL) | 80 µM (≈ 33.9 µg/mL) | > 80 µM | > 80 µM | 
C[C@@H]1[C@H](O)[C@@H](C)/C=C/C=C/C=C/C=C/C=C/C=C/C=C/[C@H](O[C@@H]2O[C@H](C)[C@@H](O)[C@H](N)[C@@H]2O)C[C@@H]2O[C@](O)(C[C@@H](O)C[C@@H](O)[C@H](O)CC[C@@H](O)C[C@@H](O)CC(=O)O[C@H]1C)C[C@H](O)[C@H]2C(=O)O [AMPHOTERICIN B] |  |  |  |  |  |  |  |  |  |  |  | MIC (Aspergillus versicolor [10]): 0.135 µM (≈ 0.125 µg/mL); MIC (Aspergillus niger [11]): 0.135 µM (≈ 0.125 µg/mL); MIC (Aspergillus fumigatus [12]): 0.135 µM (≈ 0.125 µg/mL); MIC (Aspergillus flavus): 2.1 µM (≈ 1.94 µg/mL); MIC (Aspergillus fumigatus [13]): 0.27 µM (≈ 0.25 µg/mL); MIC (Aspergillus terreus): 1 µM (≈ 0.924 µg/mL); MIC (Aspergillus versicolor [14]): 0.54 µM (≈ 0.499 µg/mL); MIC (Aspergillus niger [15]): 0.27 µM (≈ 0.25 µg/mL)
C=C(C)CNC(=N)NCCCCCCCCN1CCCCCCCCNC(=N)NC1=O | 20 µM (≈ 8.71 µg/mL) | 80 µM (≈ 34.9 µg/mL) | 40 µM (≈ 17.4 µg/mL) | 40 µM (≈ 17.4 µg/mL) | 20 µM (≈ 8.71 µg/mL) | > 80 µM | 40 µM (≈ 17.4 µg/mL) | 40 µM (≈ 17.4 µg/mL) | 80 µM (≈ 34.9 µg/mL) | > 80 µM | > 80 µM | 
C/C=C/CNC(=N)NCCCCCCCCN1CCCCCCCCNC(=N)NC1=O | 1.25 µM (≈ 0.545 µg/mL) | 5 µM (≈ 2.18 µg/mL) | 5 µM (≈ 2.18 µg/mL) | 1.25 µM (≈ 0.545 µg/mL) | 2.5 µM (≈ 1.09 µg/mL) | 5 µM (≈ 2.18 µg/mL) | 1.25 µM (≈ 0.545 µg/mL) | 2.5 µM (≈ 1.09 µg/mL) | 20 µM (≈ 8.71 µg/mL) | 5 µM (≈ 2.18 µg/mL) | 5 µM (≈ 2.18 µg/mL) | Activity [16]: 43%; Activity [17]: 78%; MIC (Aspergillus versicolor [10]): 4 µM (≈ 1.74 µg/mL); MIC (Aspergillus niger [11]): 18 µM (≈ 7.84 µg/mL); viability [18]: 100%; MIC (Aspergillus fumigatus [12]): 73 µM (≈ 31.8 µg/mL); MIC (Aspergillus flavus): 36 µM (≈ 15.7 µg/mL); MIC (Aspergillus fumigatus [13]): 36 µM (≈ 15.7 µg/mL); MIC (Aspergillus terreus): 73 µM (≈ 31.8 µg/mL); Ratio [19]: 1.9; MIC (Aspergillus versicolor [14]): 18 µM (≈ 7.84 µg/mL); Ratio [20]: 2.4; MIC (Aspergillus niger [15]): 18 µM (≈ 7.84 µg/mL)

— ChEMBL document CHEMBL1154780, “Synthesis of new linear guanidines and macrocyclic amidinourea derivatives endowed with high antifungal activity against Candida spp. and Aspergillus spp” (J Med Chem, 2009)
